Bioassay records from PubChem BioAssay.
FLuc stim CS: firefly luciferase counter-screen for stimulation assays | activation factor at 10 µM | AID 1027 | ATPlite luciferase biochemical, luminescence, 10 min; 0 = ATP-free wells, 1 = DMSO control | 200,000 tested, under 10 active;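 active = luciferase activation factor, scaled between plate controls, of at least 2 with compound at 10 µM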
Target sequence (P08659 whole entry, looked up): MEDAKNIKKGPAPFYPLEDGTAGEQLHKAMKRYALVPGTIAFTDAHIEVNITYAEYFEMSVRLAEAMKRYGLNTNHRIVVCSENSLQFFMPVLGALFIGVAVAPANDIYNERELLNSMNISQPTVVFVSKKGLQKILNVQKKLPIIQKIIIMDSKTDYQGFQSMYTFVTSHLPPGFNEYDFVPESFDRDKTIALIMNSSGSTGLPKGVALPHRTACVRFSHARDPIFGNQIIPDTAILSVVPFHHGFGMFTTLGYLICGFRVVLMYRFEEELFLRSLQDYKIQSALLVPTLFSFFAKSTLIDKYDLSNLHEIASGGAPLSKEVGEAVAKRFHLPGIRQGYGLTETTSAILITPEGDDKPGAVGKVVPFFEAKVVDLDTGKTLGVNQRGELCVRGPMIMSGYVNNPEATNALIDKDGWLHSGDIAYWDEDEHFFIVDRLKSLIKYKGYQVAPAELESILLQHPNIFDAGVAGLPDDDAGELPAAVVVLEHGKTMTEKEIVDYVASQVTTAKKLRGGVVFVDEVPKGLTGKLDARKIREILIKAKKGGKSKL
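Material: Luciferase/luciferin reagent mix | Doses: Test compounds dosed from 2 mM stocks in 100% DMSO | Timing: 10 min incubation after luciferase reagent addition, room temperature | Measured by: Luminescence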
FLuc inh counter: Photinus pyralis luciferase inhibition counter-screen | AID 1006 | ATPLite firefly luciferase biochemical luminescence, 10 min | inhibition, % at 10 µM | hit rate 1.5% among 200,000;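 active = inhibition above about 50% when tested at 10 µM, limit read from the data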
APP 5'UTR act: APP 5'UTR luciferase reporter activation. SH-SY5Y APP 5'UTR luciferase reporter, luminescence; zero percent = DMSO vehicle wells. activation, % at 2 µM. hit rate 1% among 190,000. AID 1276;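 active = activation above a set limit, based on mean plus 3 SD of controls, cut at about 140% in these data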
APP 5UTR inh: APP translation inhibition; SH-SY5Y APP 5'UTR-luciferase reporter, luminescence; inhibition, % at 2 µM; hit rate 0.82% among 190,000;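 active = inhibition above a set limit, derived from the sample mean plus 3 SD, cut at about 45% in these data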
STAT1 act: activators of IFN-gamma induced STAT1 signaling; hit rate 2.6% among 200,000; activation (% of control), % at 5.5 µM; NIH 3T3 STAT1-luciferase reporter, luminescence; 100% = IFN-gamma alone, no compound;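 active = activation above the screen-wide mean activation plus 3 SD, cut at about 130% in these data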;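 note: raw ratio to IFN-gamma control signal so 100% means no change and 0% no light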
NF-kB expr up: compounds increasing NF-kB expression in human neuronal cells; fold change at 12.5 µM; AID 1239; hit rate 1.6% among 190,000; NF-kB reporter expression; stronger effect = higher value; in the data active = fold change above about 3.3
Numbers without * were called inactive; . = no result shown. The list is not random: actives were taken first. Their share in the collection is about 4.8%.

SMILES | FLuc stim CS | FLuc inh counter | APP 5'UTR act | APP 5UTR inh | STAT1 act | NF-kB expr up
O=C(Nc1ccn(Cc2ccccc2)n1)c1ccc(F)cc1 | 0.5 | 50* | 68 | -68 | 138* | 1.1
CCC(=O)Nc1cc(C(=O)OCC(=O)c2ccccc2)ccc1C | 0.8 | 16 | 47 | -47 | 144* | 0.72
O=C(O)c1ccc(Sc2nnnn2-c2ccccc2)c([N+](=O)[O-])c1 | 1 | -3 | 5 | -5 | 94 | 0.99
O=C(Nc1ccc(N2CCCC2)cc1)c1cccc(F)c1 | 0.4 | 59* | 230* | -230 | 121 | 2.6
CC(=O)Nc1ccc(-c2nnn(CC(=O)Nc3ccc4c(c3)OCO4)n2)cc1Cl | 1.1 | -7 | 29 | -29 | 104 | 0.98
Cc1nnc(-c2ccccc2)c(=O)n1/N=C/c1c(O)ccc2ccccc12 | 1 | -1 | -61 | 61* | 99 | 0.69
COc1ccc2c(CSc3nc4nc(C)cc(C)n4n3)cc(=O)oc2c1 | 1 | -4 | 10 | -10 | 99 | 4.2*
CCc1ccc2nc(SCC(=O)N3CCCCC3)c(C#N)cc2c1 | . | . | 9 | -8 | 103 | .
CCOC(=O)c1cc(C(=O)Nc2ccccc2F)nn1C | 0.9 | 14 | 11 | -11 | 133* | 5.9*
COCCCn1cnc2oc3nc4ccccc4nc3c2c1=O | 0.9 | 12 | 166* | -167 | 141* | 2.3
COc1ccc(N(CC(O)Cn2cnc3ccccc32)S(=O)(=O)c2ccc(C)cc2)cc1 (configuration not stated) | 1 | -2 | 10 | -10 | 96 | 0.89
COCCCNC(=S)N(Cc1cccnc1)Cc1ccc(OC)c(OC)c1 | 1.1 | -6 | 8 | -8 | 101 | 1
Cc1c(NC2(C#N)CCCCC2)c(=O)n(-c2ccccc2)n1C | 1 | -5 | -2 | 2 | 100 | 1.1
Cc1ccc(-n2cc(C(=O)c3ccccc3O)cn2)cc1 | 0.3 | 68* | 100 | -100 | 89 | 3.1
CC(=O)Nc1nc(-c2ccccc2)ns1 | 0.9 | 6 | 13 | -12 | 124 | 1.7
COC(=O)c1ccc(COc2ccc(C=O)cc2OC)o1 | 0.9 | 6 | -2 | 2 | 102 | 1.4
Fc1c(F)c(F)c(N/N=C/c2c[nH]c3ccccc23)c(F)c1F | 1 | 0 | -8 | 8 | 86 | 13*
O=C(Nc1ccc(Br)cn1)c1cccc(-c2cc3ccccc3oc2=O)c1 | 1 | -3 | 59 | -59 | 144* | 2.1
CCc1nnc(NC(=O)CSc2nc3cc4c(cc3cc2CC)OCCO4)s1 | 1 | -4 | -4 | 4 | 105 | 3.5*
Brc1ccc(-c2csc(-c3c[nH]c4ccccc34)n2)cc1 | 1 | -2 | 38 | -38 | 119 | 1.8
C=CCn1c(C)cc(C(=O)COC(=O)/C=C/c2cccc(OC)c2)c1C | 1 | 0 | 1 | -1 | 95 | 1.4
O=C(N/N=C/c1ccccn1)c1cc(-c2ccc3ccccc3c2)n[nH]1 | 0.9 | 6 | 5 | -5 | 148* | 0.74
CCOC(=O)COc1ccccc1C1Nc2ccccc2C(=O)N1c1cccc(Cl)c1 (configuration not stated) | 1.1 | -7 | 60 | -60 | 108 | 2.1
C/C(=N\OC(=O)NC1CCCCC1)c1sc(-c2ccccc2)nc1C | 1.1 | -6 | 38 | -38 | 110 | 1.9
C=C1N(c2cccc(Cl)c2)C(=O)OC1(C)C | 1 | 0 | -6 | 6 | 96 | 1.2
SMILES | FLuc stim CS | FLuc inh counter | APP 5'UTR act | APP 5UTR inh | STAT1 act | NF-kB expr up
CCOC(=O)c1cnc(SCc2nc(N)nc(Nc3ccccc3)n2)nc1N | 0.9 | 9 | -21 | 21 | 101 | 0.5
Cc1cc(C)nc(N/N=C/c2c[nH]c3ccccc23)n1 | 0.9 | 12 | 0 | 0 | 93 | 1.5
COc1ccc(NC(=O)CCc2nc3ccccc3[nH]2)cc1 | 1 | 0 | 13 | -13 | 106 | 1.7
CC(C)c1ccc(OCC(=O)NC2=NCCS2)cc1 | 0.4 | 57* | 26 | -26 | 126 | 1.5
Cn1cc(CN2CCN(Cc3ccccc3)C(CCO)C2)c(-c2ccccc2)n1 (configuration not stated) | 1.1 | -6 | 5 | -5 | 103 | 1.2
O=C1CCC2(CC1)NC(=O)N(c1ccccc1)N2 | 1 | -1 | 16 | -16 | 101 | 1.1
CCNC(=S)NNC(=O)c1cc(-c2cc(C)ccc2C)nc2ccccc12 | 1 | 4 | -13 | 13 | 105 | 0.84
O=c1[nH][nH]cc1C=Nc1ccc(Cl)cc1Cl | 0.9 | 11 | -64 | 64* | 94 | 1.2
Cc1ccc2nc(-c3cccc(N)c3)oc2c1 | 0.1 | 93* | . | . | 82 | 3.9*
Cc1c(NC(=O)CSc2nnnn2-c2ccc(F)cc2)c(=O)n(-c2ccccc2)n1C | 1 | -4 | 5 | -5 | 104 | 0.98
CN(C)c1ccc(N=Cc2ccco2)cc1 | 1 | 2 | 153* | -153 | 150* | 0.87
Cc1ccnc(NS(=O)(=O)c2ccc(NC(=O)c3ccc([N+](=O)[O-])s3)cc2)n1 | 1 | 3 | 16 | -16 | 87 | 5.7*
COc1ccc(NC(=S)Nc2cccc(S(=O)(=O)N3CCCCC3)c2)cc1 | 1 | 0 | 4 | -4 | 106 | 0.83
CCOC(=O)c1cc(-c2ccc3c(c2)OCCO3)n[nH]1 | 0.4 | 60* | 113 | -113 | 103 | 4.5*
Cc1ccc(OCc2csc(N)n2)cc1 | 0.7 | 35 | 49 | -49 | 131* | 2.2
O=C(NC(=S)Nc1ccc2ncccc2c1)c1ccccc1 | 0.8 | 24 | 60 | -60 | 131* | 1.1
Oc1cccc2ccc(Nc3ccccn3)nc12 | 0.9 | 5 | -80 | 80* | 103 | 0.62
COc1cccc(C2CC(=O)Nc3cc4c(cc32)OCCO4)c1OC(C)C (configuration not stated) | 1 | -3 | 8 | -8 | 98 | 1.1
O=C(C[n+]1ccc(-c2nnc3n2CCC3)cc1)c1ccc(Cl)c(Cl)c1 | 1 | 0 | 9 | -9 | 108 | 1
CC1N(C)c2cc(NC(=O)c3ccco3)ccc2C1(C)C (configuration not stated) | 0.5 | 49 | 113 | -113 | 143* | 0.27
O=c1sc2ccccc2n1CCCOc1ccccc1 | 0.9 | 14 | 71 | -71 | 131* | 2.8
O=C(/C=C/c1ccccc1)Nc1ccc(Br)cn1 | 0.9 | 11 | -63 | 63* | 142* | 0.97
COC(=O)Cc1ccc2oc(-c3cccnc3)nc2c1 | 0.8 | 20 | -3 | 3 | 128 | 1.9
Cc1cc(OCCCC(=O)NC2=NCCS2)ccc1Cl | 1.1 | -5 | -2 | 2 | 93 | 0.98
Nc1cccc(-c2cn3cccnc3n2)c1 | 1 | -2 | 0 | 0 | 101 | 1.1
